Assay results reported in paper PMC5346068 (ACS infectious diseases, 2017).
Values after ≈ are worked out from the molar mass of the structure shown. “Also recorded” adds a separate entry of the source.

Assays:
[1] = tested on: T. b. brucei (GVR 35 strain); assay: Murine CNS infection model; type: in vivo, mouse; conditions: tail blood; for mice with no detectable parasitemia, day 28: 1 at 20 mg/kg/day days 21-25, Berenil single 40 mg/kg day 21
How it was run: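 Mice were infected on day 0 with T. b. brucei GVR 35, in two groups of 5, and checked for parasitemia on day 14. The control group got a single 40 mg/kg Berenil dose on day 21, then vehicle (DMSO in PBS) on days 22–25. The treated group got test compound at 20 mg/kg/day on days 21–25 and again on days 28–32. Tail blood was examined on days 14, 28, 35, 39 and 43.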

[2] = tested on: wild-type T. brucei; assay: Wild-type T. brucei growth inhibition assay; type: cell-based; conditions: Trypanosoma brucei, read-out: WT EC50
[3] = MRC5-SV2 human lung cell toxicity; type: cell-based; conditions: MRC5-SV2 human lung cells
[4] = Human liver microsome clearance; type: in vitro ADME; conditions: liver microsomes
[5] = target: T1, T. brucei MetRS (Trypanosoma brucei brucei, UniProt Q38C91); assay: T. brucei MetRS inhibition assay; type: biochemical
T1 sequence (Q38C91 1-773): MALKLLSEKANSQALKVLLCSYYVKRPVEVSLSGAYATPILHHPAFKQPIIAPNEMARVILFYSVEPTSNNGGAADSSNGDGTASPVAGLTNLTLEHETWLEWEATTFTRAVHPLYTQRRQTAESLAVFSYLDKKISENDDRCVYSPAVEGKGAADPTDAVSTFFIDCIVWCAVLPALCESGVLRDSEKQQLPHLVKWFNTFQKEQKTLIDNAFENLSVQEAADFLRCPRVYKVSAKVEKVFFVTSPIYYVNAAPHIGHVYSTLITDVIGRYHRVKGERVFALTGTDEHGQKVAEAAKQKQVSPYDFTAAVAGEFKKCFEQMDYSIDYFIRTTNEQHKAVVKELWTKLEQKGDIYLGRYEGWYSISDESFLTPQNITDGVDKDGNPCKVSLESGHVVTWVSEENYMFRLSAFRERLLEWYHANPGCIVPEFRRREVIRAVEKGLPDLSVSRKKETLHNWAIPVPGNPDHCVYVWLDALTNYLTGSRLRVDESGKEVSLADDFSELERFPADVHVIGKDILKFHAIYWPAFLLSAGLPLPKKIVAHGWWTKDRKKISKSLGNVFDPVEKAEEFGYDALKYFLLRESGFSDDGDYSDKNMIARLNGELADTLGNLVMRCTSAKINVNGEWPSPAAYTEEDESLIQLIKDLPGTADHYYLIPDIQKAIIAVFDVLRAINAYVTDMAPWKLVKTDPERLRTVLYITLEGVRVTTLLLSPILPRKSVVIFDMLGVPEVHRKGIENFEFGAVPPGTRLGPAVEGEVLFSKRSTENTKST

[6] = tested on: 1433-resistant T. brucei; assay: microbe, parasite or virus in culture; type: cell-based, Trypanosoma brucei; conditions: for EC50: Trypanosoma brucei, read-out: 1433 resistant EC50; for 1433 resistant EC50 / WT EC50: fold shift resistant vs wild-type
[7] = Rat hepatocyte clearance; type: in vitro ADME; conditions: rat hepatocytes
[8] = logD 7.4; type: physicochemical; conditions: pH 7.4
[9] = Mouse plasma and brain pharmacokinetics; type: in vivo, female BALB/c mice; conditions: female, BALB/c, brain, ip, 10 mg/kg
How it was run: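 Female BALB/c mice received a single intraperitoneal 10 mg/kg dose of test compound. Drug levels were measured in plasma and brain, and the brain-to-plasma ratio and brain concentration were taken at the 24 h time point.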

[10] = Aqueous solubility; type: physicochemical
[11] = tested on: T. brucei; assay: T. brucei in vitro growth inhibition; type: cell-based; conditions: Trypanosoma brucei, read-out: T. brucei EC50
[12] = tested on: T. brucei rhodesiense; conditions: T. brucei rhodesiense mouse model of HAT; cited from earlier work
[13] = Human plasma protein binding; type: in vitro ADME

| Compound | mice with no detectable parasitemia, day 28 [1] | parasitemia, day 39 [1] | mice showing a relapse, day 43 ([1]; day 43, group of 5 mice) | EC50 [2] | EC50 [3] | microsomal CLint [4] | IC50 [5] | EC50 [6] | 1433 resistant EC50 / WT EC50 [6] | Rat Hepatocyte Clint [7] | logD [8] | concentration at 24 h [9] | solubility [10] | EC50 [11] | efficacy in bloodstream infection mouse model [12] | fraction unbound [13] | T. brucei MetRS inhibition ([5]; up to 10 µM) |
| --- | --- | --- | --- | --- | --- | --- | --- | --- | --- | --- | --- | --- | --- | --- | --- | --- | --- |
| CC(=O)NCC(=O)O.CC(=O)NCC(=O)O.N=C(N)c1ccc(N=NNc2ccc(C(=N)N)cc2)cc1 [Berenil] | no detectable levels of parasitemia | no detectable levels of parasitemia | 2 | – | – | – | – | – | – | – | – | – | – | – | – | – | – |
| OCCn1c(CNCCCNc2nc3ccccc3[nH]2)cc2c(Cl)cc(Cl)cc21 [Compound 1, 2-(2-(((3-((1H–Benzo[d]imidazol-2-yl)amino)propyl)amino)methyl)-4,6-dichloro-1H–indol-1-yl)ethan-1-ol] | 3/5 | full relapse of parasites in the blood | – | 0.13 ± 0.01 nM | 12000 nM | 24 µL/min/mg | < 25 nM | 14 ± 1 nM | 108 | 24.9 µL/min/10^6 | 4 | 31.6 ng/g | 6.33 µM (≈ 2.74 µg/mL) | 0.96 nM | cured a bloodstream infection | < 0.001 | – |
| N=C(N)c1ccc(OCCCCCOc2ccc(C(=N)N)cc2)cc1 [Pentamidine, reference compound] | – | – | – | 1.5 ± 0.2 nM | – | – | – | 1.1 ± 0.1 nM | 0.73 | – | – | – | – | – | – | – | no T. brucei MetRS inhibition; also recorded: does not inhibit T. brucei MetRS |
